Measurements from ChEMBL document CHEMBL1122484, “An analysis of 1-(2-chloroethyl)-1-nitrosourea activity at the cellular level” (J Med Chem, 1983).

Tests used:
[1] = Alkylating activity was determined; assay type: ADME
P388 [2] = assay: Mean value for the exposure for P388 to the drug for a period of 60 min; assay type: functional; conditions: Mus musculus, P388, 1 h; read-out: ED50 (the source's name)
Procedure, shortened: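 P388 mouse leukemia cells in log-phase suspension culture (Fischer's medium, 10% horse serum) at 1 × 10^6 cells/mL, exposed at 37 °C, pH 7.4, to graded initial drug concentrations (ethanol/water vehicle, <0.1% ethanol) in duplicate tubes for the stated period. Cells then diluted to 6.6 × 10^4 cells/mL in fresh medium, grown 48 h, Coulter counted; ED50 = dose giving 50% decrease in cell number versus untreated.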

[3] = Pharmacokinetic parameter k2 was determined; assay type: ADME
Procedure, shortened: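 First-order rate constant for chemical conversion of the parent nitrosourea to its active alkylating intermediate. Measured in aqueous buffer or human serum at pH 7.4 and 37 °C.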

P388 [4] = assay: Mean value for the exposure for P388 to the drug following a variety of treatment schedules at pH 7.4 and 37 degree; conditions: Mus musculus, read-out: ED50 (the source's name)
[5] = Carbamoylating activity was determined; assay type: ADME

SMILES | Alkylating activity [1] | EC50 (P388 [2]) | k2 [3] | EC50 (P388 [4]) | Carbamoylating activity [5]
O=NN(CCCl)C(=O)NC1CCCCC1 [LOMUSTINE] | 100 | 13 µM | 0.013 min⁻¹ | 6.7 µM | 100
O=NN(CCCl)C(=O)NCCCl [CARMUSTINE] | 260 | 13.3 µM | 0.014 min⁻¹ | 6.3 µM | 70
O=NN(CCCl)C(=O)N[C@H]1C(O)O[C@H](CO)[C@@H](O)[C@@H]1O (stereo not given in full) [CHLOROZOTOCIN] | 450 | 17 µM | 0.033 min⁻¹ | 11.7 µM | 2
O=NN(CCCl)C(=O)NC1CCC(=O)NC1=O (stereo not given) | 360 | 8.1 µM | 0.027 min⁻¹ | 6.5 µM | 24
NC(=O)N(CCCl)N=O | 1000 | 6 µM | 0.53 min⁻¹ | 5.7 µM | 20
